Ins promoter up: insulin promoter activators in MIN6 cells, imaging, high-content screening, mouse beta cells; MIN6 insulin promoter-GFP reporter; active compounds read high; z-score at 5 µM; actives 0.3% (n = 190,000);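 active = z-score above 3 at 5 µM with at least 500 cells counted in the well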
DDE Tn6 FP inh: inhibitors of Tn6 peptide binding to fibrin DD(E), primary screen, biochemical, fluorescence polarization, human fibrin, Tn6 probe | Fibrinogen beta chain (Homo sapiens), P02675 | Fibrin DD(E) TRITC-Tn6 fluorescence polarization displacement | inhibition, % at 8.3 µM | actives 0.21% (n = 370,000);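 active = inhibition above a per-campaign cutoff: mean of compounds within control limits plus 3 SD, cut at about 15% in these data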
Target sequence (P02675 whole entry, looked up): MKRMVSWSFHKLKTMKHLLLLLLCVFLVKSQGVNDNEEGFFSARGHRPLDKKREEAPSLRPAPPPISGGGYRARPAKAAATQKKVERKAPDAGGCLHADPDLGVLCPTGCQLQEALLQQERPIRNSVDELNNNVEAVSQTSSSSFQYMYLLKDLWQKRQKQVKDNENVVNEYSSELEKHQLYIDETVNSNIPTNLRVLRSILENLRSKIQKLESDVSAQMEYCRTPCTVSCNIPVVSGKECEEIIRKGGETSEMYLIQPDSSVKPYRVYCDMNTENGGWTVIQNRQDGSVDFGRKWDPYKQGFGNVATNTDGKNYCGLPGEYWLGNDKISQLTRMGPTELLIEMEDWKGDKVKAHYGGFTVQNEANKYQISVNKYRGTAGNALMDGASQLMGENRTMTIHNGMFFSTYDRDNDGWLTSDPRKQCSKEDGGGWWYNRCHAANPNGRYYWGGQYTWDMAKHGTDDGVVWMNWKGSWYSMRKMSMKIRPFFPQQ
ABCB1 block: ABCB1 efflux pump inhibitors, primary screen, cell-based, multiplex, flow cytometry, ABCG2 counter-screen; ATP-dependent translocase ABCB1 (Homo sapiens), P08183; CCRF-Adr cells, JC-1 efflux; inhibition, % at 6.6 µM; actives 0.067% (n = 190,000); AID 1326, 2008; in the data active = inhibition above about 40%;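 note: higher value means more JC-1 retained so stronger ABCB1 efflux block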
GRK2 inh: compounds blocking aptamer binding on GRK2 – biochemical, human GRK2, bead flow cytometry, HTS, primary screen | FAM-aptamer displacement from GRK2 | actives 0.59% (n = 330,000) | AID 488847, 2010 | inhibition of aptamer binding, % at 10 µM | Beta-adrenergic receptor kinase 1 (Homo sapiens), P25098;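 active = inhibition of aptamer binding above 40%, roughly 3 SD of noise, on plates passing a quality check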;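 note: median bead fluorescence of bound FAM aptamer so fluorescent compounds give negative values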
DDE Tn7 FP inh: inhibitors of Tn7 peptide binding to fibrin DD(E), primary screen, biochemical, fluorescence polarization, human fibrin, Tn7 probe; Fibrinogen beta chain (Homo sapiens), P02675; FP displacement of FITC-Tn7 peptide from fibrin DD(E); 0% = median of compound wells per plate; inhibition, % at 8.3 µM; actives 0.13% (n = 370,000);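 active = inhibition above the mean of compounds falling within the control limits plus 3 SD of them, cut at about 14% in these data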
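Also added: labelled Tn7 tracer, 0.1 µM; Assay system: human fibrin DD(E) protein; Amount: 2 µM fibrin DD(E); Schedule: 10 min compound pre-incubation, 3 h probe incubation at room temperature; Repeats: one replicate per compound; Read-out basis: percent inhibition; Measured by: fluorescence polarization of the labelled Tn7 tracer.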
ABCG2 inh: ABCG2 efflux pump inhibitors, primary screen, multiplex with ABCB1, IgMXP3 cells, flow cytometry; Broad substrate specificity ATP-binding cassette transporter ABCG2 (Homo sapiens), Q9UNQ0; JC-1 efflux; inhibition, % at 6.6 µM; actives 0.1% (n = 190,000); AID 1325, 2008;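 active = inhibition above 80%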
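System: two drug-resistant human cell lines, ABCG2 and ABCB1; controls: nicardipine high and DMSO low controls; times: 10 min exposure at 25 °C with rotation, no wash; detection: flow cytometry of retained JC-1 fluorescence; read-out basis: percent efflux inhibition, scaled nicardipine 100% to DMSO 0%; doses: one concentration, 6.6 µM final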
GRK2 inh confirm: GRK2 aptamer-displacing inhibitors, retest, confirmation, biochemical, cherry pick 1, bead flow cytometry; shares compounds with GRK2 inh; bead-bound GRK2, FAM-aptamer displacement; aptamer displacement, % at 10 µM; actives 4% (n = 2,000);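 active = aptamer displacement above 40%, near three times the noise of non-fluorescent compounds, on plates passing quality checks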;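 note: negative values mostly reflect intrinsic compound fluorescence rather than true enhancement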
FAM quench CP1: aptamer fluorescence quenching in GRK2 counter-screen | shares compounds with GRK2 inh | Carboxyfluorescein RNA aptamer on beads, flow cytometry quenching; active compounds read low | fluorescence response (% of DMSO), % at 10 µM | 2,000 tested, under 10 active;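 active = compounds that quench the bead-bound fluorescent RNA probe, cutting fluorescence to under half of the solvent control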;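 note: counterscreen run without GRK2 so only probe quenching by compound is measured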
Numbers stand for hits. Rows were chosen to be rich in hits. Some 0.99% of all compounds tested hit in one or more screens of this group.

What do the screens show for `CC(=O)Oc1ccc(-c2csc(Nc3ccc(S(N)(=O)=O)cc3)n2)cc1`?
Ins promoter up: inactive; DDE Tn6 FP inh: inactive; ABCB1 block: inactive; GRK2 inh: inactive; DDE Tn7 FP inh: inactive; ABCG2 inh: inactive

Results for CCN(CCC(=O)O)c1ccccc1 ?
Ins promoter up: inactive; DDE Tn6 FP inh: inactive; ABCB1 block: inactive; GRK2 inh: inactive; DDE Tn7 FP inh: inactive; ABCG2 inh: inactive

What do the screens show for `CN=c1scc(C)n1/N=C/c1ccc2c(c1)OCO2`?
DDE Tn6 FP inh: inactive; ABCB1 block: inactive; GRK2 inh: 91; DDE Tn7 FP inh: inactive; ABCG2 inh: inactive; GRK2 inh confirm: inactive; FAM quench CP1: inactive

What do the screens show for `CC(=O)C1=C(C)NC(=O)CC1c1ccccc1Cl` (centres undefined)?
Ins promoter up: inactive; DDE Tn6 FP inh: inactive; ABCB1 block: inactive; GRK2 inh: 48; DDE Tn7 FP inh: inactive; ABCG2 inh: inactive; GRK2 inh confirm: inactive; FAM quench CP1: inactive

What do the screens show for `COc1ccc(C2C(C(=O)c3ccco3)=C(O)C(=O)N2c2nnc(C)s2)cc1` (centres undefined)?
Ins promoter up: inactive; DDE Tn6 FP inh: inactive; ABCB1 block: inactive; GRK2 inh: inactive; DDE Tn7 FP inh: inactive; ABCG2 inh: inactive

What do the screens show for `Cc1nnc(NC(=O)CSc2cn(CCNC(=O)c3ccccc3)c3ccccc23)s1`?
DDE Tn6 FP inh: inactive; ABCB1 block: inactive; GRK2 inh: inactive; DDE Tn7 FP inh: inactive; ABCG2 inh: inactive

Results for CCCCNc1n[n+](C)c(-c2cccc(C)c2)s1 ?
Ins promoter up: inactive

What do the screens show for `O=C1CC(N2CCN(c3ccccc3)CC2)C(=O)N1c1cccc(Cl)c1` (centres undefined)?
DDE Tn6 FP inh: inactive; GRK2 inh: 43; DDE Tn7 FP inh: inactive; GRK2 inh confirm: inactive; FAM quench CP1: inactive

How did COC1CCCN(Cc2cn(C)nc2-c2ccc(Oc3ccccc3)cc2)C1 (centres undefined) do in these assays?
Ins promoter up: inactive; DDE Tn6 FP inh: inactive; ABCB1 block: inactive; GRK2 inh: inactive; DDE Tn7 FP inh: inactive; ABCG2 inh: inactive

What do the screens show for `Cc1ccc2[nH]c3c(=O)n(CC(=O)NCCCN4CCN(c5ccc(F)cc5)CC4)ncc3c2c1`?
DDE Tn6 FP inh: inactive; GRK2 inh: 45; DDE Tn7 FP inh: inactive; GRK2 inh confirm: inactive; FAM quench CP1: inactive

How did CC1CC(C)CN(S(=O)(=O)N2CCCC(C(=O)NC(C)c3ccccc3)C2)C1 (centres undefined) do in these assays?
DDE Tn6 FP inh: inactive; GRK2 inh: inactive; DDE Tn7 FP inh: inactive

What do the screens show for `C=CCn1c(SCC(=O)Nc2ccc(CCCC)cc2)nnc1-c1ccc(Cl)cc1`?
DDE Tn6 FP inh: inactive; DDE Tn7 FP inh: inactive

How did COc1ccc(Cl)cc1S(=O)(=O)N1CCN=C1Cc1ccccc1 do in these assays?
DDE Tn6 FP inh: inactive; GRK2 inh: inactive; DDE Tn7 FP inh: inactive

How did O=C(N/N=C/c1ccc(O)cc1)c1[nH]c2ccc(Br)cc2c1-c1ccccc1 do in these assays?
Ins promoter up: inactive; DDE Tn6 FP inh: inactive; ABCB1 block: inactive; GRK2 inh: 51; DDE Tn7 FP inh: inactive; ABCG2 inh: inactive; GRK2 inh confirm: inactive; FAM quench CP1: inactive

What do the screens show for `Cc1ccc[n+](CC(=O)c2ccccc2)c1`?
GRK2 inh: inactive

What do the screens show for `Cc1cc(C)c(S(=O)(=O)c2c(C)cccc2C)c(Cl)n1`?
DDE Tn6 FP inh: inactive; ABCB1 block: inactive; GRK2 inh: 81; DDE Tn7 FP inh: inactive; ABCG2 inh: inactive; GRK2 inh confirm: inactive; FAM quench CP1: inactive

How did COc1ccc2c(c1)CCCN2C(=O)C1CCCN(S(=O)(=O)c2cccc3cccnc23)C1 (centres undefined) do in these assays?
DDE Tn6 FP inh: inactive; DDE Tn7 FP inh: inactive

How did C=C1CCC2C(C)(C(=O)O)CCCC2(C)C1CCC(CO)CCO (centres undefined) do in these assays?
DDE Tn6 FP inh: inactive; DDE Tn7 FP inh: inactive

What do the screens show for `CC(=O)Nc1ccc(OCC(=O)NCc2ccccc2)cc1`?
Ins promoter up: inactive; DDE Tn6 FP inh: inactive; ABCB1 block: inactive; GRK2 inh: 100; DDE Tn7 FP inh: inactive; ABCG2 inh: inactive; GRK2 inh confirm: inactive; FAM quench CP1: inactive

Results for CCCCCCNC(=O)C1CSCCS(=O)(=O)N1Cc1ccc(OC)cc1 (centres undefined) ?
DDE Tn6 FP inh: inactive; DDE Tn7 FP inh: inactive

Results for CCCCOCCCNC(=O)C[C@H]1C[C@@]2(C(=O)OC)C(=C[C@H](C(C)(C)C)O[C@@H]2C)N(Cc2ccco2)C1=O ?
DDE Tn6 FP inh: inactive; DDE Tn7 FP inh: inactive

How did CC(C)Oc1ccc(S(=O)(=O)N2CCCCCC2)c2ccccc12 do in these assays?
DDE Tn6 FP inh: inactive; DDE Tn7 FP inh: inactive

How did COc1cccc(Cn2cc(COC(=O)N3CCCC3)nn2)c1 do in these assays?
DDE Tn6 FP inh: inactive; DDE Tn7 FP inh: inactive

How did CCOP(=O)(c1ccccc1)C(O)c1ccc(F)cc1 (centres undefined) do in these assays?
Ins promoter up: inactive; DDE Tn6 FP inh: inactive; ABCB1 block: inactive; GRK2 inh: inactive; DDE Tn7 FP inh: inactive; ABCG2 inh: inactive

How did CCCN(CCC)S(=O)(=O)c1ccc(C(=O)NCc2ccco2)cc1 do in these assays?
DDE Tn6 FP inh: inactive; GRK2 inh: 64.0; DDE Tn7 FP inh: inactive; GRK2 inh confirm: inactive; FAM quench CP1: inactive

What do the screens show for `CC1COCC(C)N1S(=O)(=O)c1ccc2c(c1)CCN2C(=O)C1CCC1` (centres undefined)?
DDE Tn6 FP inh: inactive; DDE Tn7 FP inh: inactive

Results for Cc1nc2sc(C(=O)NCc3nccs3)c(N)c2c(C)c1Cl ?
DDE Tn6 FP inh: inactive; DDE Tn7 FP inh: inactive

What do the screens show for `O=C(c1ccc(=O)oc1)N1CCOCC1`?
Ins promoter up: inactive; DDE Tn6 FP inh: inactive; ABCB1 block: inactive; GRK2 inh: 87; DDE Tn7 FP inh: inactive; ABCG2 inh: inactive; GRK2 inh confirm: inactive; FAM quench CP1: inactive

High-throughput results: PubChem, several laboratories
